This assay deals with Hemagglutinin (Influenza A virus (strain A/X-31 H3N2)) (UniProt P03438). Nature of the assay: Inhibition of influenza A, strain X-31, induced hemagglutinination of chicken erythrocytes. To be noted: Influenza A virus (A/X-31(H3N2)). In kind it is functional. The essentials: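 Binding affinities come from hemagglutination inhibition with adult chicken red blood cells. Each is reported as a relative affinity against methyl α-sialoside (Neu5Acα2Me), whose affinity is set at 1.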
Sequence of Hemagglutinin (Influenza A virus (strain A/X-31 H3N2)) (P03438 whole entry): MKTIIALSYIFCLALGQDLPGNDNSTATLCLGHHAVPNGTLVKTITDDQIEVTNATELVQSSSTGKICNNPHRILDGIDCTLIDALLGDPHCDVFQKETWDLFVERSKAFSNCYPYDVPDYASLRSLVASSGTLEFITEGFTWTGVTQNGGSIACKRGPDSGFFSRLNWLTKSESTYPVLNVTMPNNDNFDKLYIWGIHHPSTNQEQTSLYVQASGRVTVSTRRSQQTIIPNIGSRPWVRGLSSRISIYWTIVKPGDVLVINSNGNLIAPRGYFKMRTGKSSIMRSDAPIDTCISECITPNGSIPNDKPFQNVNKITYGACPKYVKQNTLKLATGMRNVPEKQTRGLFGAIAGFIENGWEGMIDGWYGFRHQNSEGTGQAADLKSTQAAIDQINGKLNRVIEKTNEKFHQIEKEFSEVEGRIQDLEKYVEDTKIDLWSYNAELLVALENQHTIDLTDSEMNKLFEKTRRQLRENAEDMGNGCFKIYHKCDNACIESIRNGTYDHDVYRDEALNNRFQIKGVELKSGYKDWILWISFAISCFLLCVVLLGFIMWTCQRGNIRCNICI
As for `CC(=O)NC1C(O)CC(OCCCCC(=O)NCc2cc3ccccc3c3ccccc23)(C(=O)O)OC1[C@H](O)[C@H](O)CO` (some centres undefined), the Relative affinity came to 32.

As to `CC(=O)NC1C(O)CC(OCCCCC(=O)NCc2cccc3ccccc23)(C(=O)O)OC1[C@H](O)[C@H](O)CO` (some centres undefined), the Relative affinity turned out to be 32.

Molecule `CC(=O)NC1C(O)CC(OCCC(=O)NCc2cccc3ccccc23)(C(=O)O)OC1[C@H](O)[C@H](O)CO` (some centres undefined) came in with a Relative affinity of 8.

With `CC(=O)NC1C(O)CC(OCCCCC(=O)NCc2ccccc2)(C(=O)O)OC1[C@H](O)[C@H](O)CO` (some centres undefined), the Relative affinity was determined as 8.

As for `CC(=O)NC1C(O)CC(OCCCCCCC(=O)NCc2ccccc2)(C(=O)O)OC1[C@H](O)[C@H](O)CO` (some centres undefined), the Relative affinity came out at 16.

As for `CC(=O)NC1C(O)CC(OCCCCC(=O)NCCNC(=O)OCc2ccccc2)(C(=O)O)OC1[C@H](O)[C@H](O)CO` (some centres undefined), the Relative affinity stood at 4.

In turn, `CC(=O)NC1C(O)CC(OCCCCC(=O)NCc2cccc(C(=O)O)c2)(C(=O)O)OC1[C@H](O)[C@H](O)CO` (some centres undefined) gave a Relative affinity of 16.

In turn, `CC(=O)NC1C(O)CC(OCCCCCCC(=O)NCc2cc3ccccc3c3ccccc23)(C(=O)O)OC1[C@H](O)[C@H](O)CO` (some centres undefined) gave a Relative affinity of 64.

The molecule `CC(=O)NC1C(O)CC(OCCCCC(=O)NNS(=O)(=O)c2cccc3c(N(C)C)cccc23)(C(=O)O)OC1[C@H](O)[C@H](O)CO` (some centres undefined) showed a Relative affinity of 4.

As to `CC(=O)NC1C(O)CC(OCCCCCCC(=O)NCc2cccc3ccccc23)(C(=O)O)OC1[C@H](O)[C@H](O)CO` (some centres undefined), the Relative affinity came to 64.

Molecule `CNC(=O)CCCCOC1(C(=O)O)CC(O)C(NC(C)=O)C([C@H](O)[C@H](O)CO)O1` (some centres undefined) gave a Relative affinity of 1.

`CC(=O)NC1C(O)CC(OCCCCC(=O)NCc2ccc3ncccc3c2)(C(=O)O)OC1[C@H](O)[C@H](O)CO` (some centres undefined) returned a Relative affinity of 8.

Regarding `CC(=O)NC1C(O)CC(OCCCCCCCCC(=O)NCc2ccccc2)(C(=O)O)OC1[C@H](O)[C@H](O)CO` (some centres undefined), the Relative affinity was < 8.

Turning to `CC(=O)NC1C(O)CC(OCCCCCCCCC(=O)NCc2cccc3ccccc23)(C(=O)O)OC1[C@H](O)[C@H](O)CO` (some centres undefined), the Relative affinity is 16.

(Values after ChEMBL document CHEMBL1125780, “Monovalent sialosides that bind tightly to influenza A virus” (J Med Chem, 1991).)
